Source: article PMC12780499 (Zoological Research, 2025)
Structures can show the parent of a compound that is named as a salt. Where a SMILES comes first, the peptide text is derived from it. [ ]: non-standard residue; d: D form. AEEA = NCCOCCOCC(=O)O

How the values were obtained:
MRSA (strain 33564) [1] = test: Time-kill kinetics; type: cell-based, methicillin-resistant Staphylococcus aureus; details: 1×10^7 CFU/mL, RPMI 1640 + 10% FBS, 37°C
Summary of the method: (§1)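 Bacteria adjusted to 1×10^7 CFU/mL in RPMI 1640 with 10% FBS. Incubated at 37°C, 200 rpm. Sampled every 30 min from 0 to 360 min, serially diluted in saline, plated on Mueller-Hinton agar, counted after 24 h at 37°C. Plotted as log₁₀ CFU/mL versus time.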

[2] = system: K. pneumoniae (strain 9409); test: Membrane depolarization, DiSC3; type: cell-based, Klebsiella pneumoniae; details: 30 min observation
Summary of the method: (§2)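 Cells grown in Mueller-Hinton broth to OD600 0.5, pelleted (3500 r/min, 5 min, 4°C), washed twice in 5 mM HEPES pH 7.4 with 20 mM glucose. Adjusted to OD600 0.05 and loaded 30 min at room temperature with DiSC₃(5) (2 µmol/L final). KCl added (100 mmol/L final). After baseline reading (ex 622/em 670 nm), test compound added at 1, 2, 4 or 8 µmol/L; read continuously for 30 min.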

MRSA (strain 33564) [3] = test: Membrane depolarization, DiSC3; type: cell-based, methicillin-resistant Staphylococcus aureus; details: 30 min observation
Summary of the method: as §2

K. pneumoniae R62 = test: Acute K. pneumoniae pulmonary infection model; type: in vivo, mouse (female CD-1)
[4] = system: K. pneumoniae strain 9409; test: Membrane permeabilization, PI uptake; type: cell-based, Klebsiella pneumoniae; details: 0-32 μM, PI 10 μg/mL, 37°C 30 min
E. coli LPS = test: LPS-induced endotoxemia model; type: in vivo, mouse (female CD-1); details: 10 mg/kg i.p. 1 h after LPS 10 mg/kg, blood 6 h after LPS, n = 5
Summary of the method: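 Female CD-1 mice (8–10 weeks) challenged intravenously with E. coli LPS 10 mg/kg. Test compound 10 mg/kg given intraperitoneally 1 h later (n=5); LPS-only controls. Blood drawn 6 h after LPS. Serum IL-6, MCP-1, TNF-α and IL-1β measured by ELISA. Mean±SEM; one-way ANOVA, Dunnett.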

[5] = system: K. pneumoniae persister cells; test: Anti-persister activity; type: cell-based, Klebsiella pneumoniae; details: 8× MIC, 1 h 37°C; persisters from colistin 50× MIC 6 h
Summary of the method: (§3)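 Exponential-phase cultures treated 6 h with 50× MIC colistin (K. pneumoniae) or vancomycin (MRSA). Survivors pelleted (4 000 r/min, 10 min, 4°C), washed twice in PBS and resuspended in Mueller-Hinton broth at about 1×10^7 CFU/mL. […] Serially diluted, plated on Mueller-Hinton agar, CFU counted.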

K. pneumoniae 9409 = test: Bacterial aggregation; type: cell-based, Klebsiella pneumoniae; details: 10 to 80 μmol/L, 4 h 37°C, PBS
In vivo pharmacokinetics = test: In vivo pharmacokinetics; parameters: species or system mouse (female CD-1)
Summary of the method: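 Plasma concentrations of test compound measured by HPLC over 8 h after dosing.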

MRSA = test: Agar spotting assay; type: cell-based, methicillin-resistant Staphylococcus aureus; details: bacterial spotting assay, Fig. 4B
LPS = test: BODIPY-TR-cadaverine displacement assay; type: binding; details: 0-64 μmol/L, LPS 50 μg/mL, 50 mmol/L Tris pH 7.4, 30 min 37°C
MRSA 33564 [6] = test: Bacterial aggregation; type: cell-based, methicillin-resistant Staphylococcus aureus; details: 10 to 80 μmol/L, 4 h 37°C, PBS
MRSA strain 33564 = test: Membrane permeabilization, PI uptake; type: cell-based, methicillin-resistant Staphylococcus aureus; details: 0-32 μM, PI 10 μg/mL, 37°C 30 min
[7] = system: K. pneumoniae (strain 9409); test: Salt sensitivity assay; type: cell-based, Klebsiella pneumoniae
Summary of the method: (§4)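 MICs determined in RPMI-1640 with 150 mM FeCl₃, CaCl₂, KCl, NaCl or MgCl₂ added; unsupplemented RPMI 1640 as control. Read after 18–24 h at 37°C. Three independent experiments, mean±SEM.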

MRSA (strain 33564) [8] = test: Salt sensitivity assay; type: cell-based, methicillin-resistant Staphylococcus aureus
Summary of the method: as §4

[9] = In vivo toxicity, 5 day intraperitoneal dosing; parameters: species or system mouse (female CD-1); details: for serum urea: n = 4; for aspartate aminotransferase (AST): serum day 5, n = 4; for alanine aminotransferase (ALT): serum day 5, n = 4, mean
Summary of the method: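 Test compound given intraperitoneally to mice over 5 days at 5 and 10 mg/kg; PBS control group. Serum ALT and AST measured in U/L.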

bacterial DNA = test: DNA interaction, gel electrophoresis; type: binding; details: Fig. S5
MRSA persister cells = test: Anti-persister activity; type: cell-based, methicillin-resistant Staphylococcus aureus; details: 8 μmol/L, 1 h 37°C; persisters from vancomycin 50× MIC 6 h
Summary of the method: as §3

MRSA biofilm [10] = test: Eradication of preformed biofilm, crystal violet; type: cell-based, methicillin-resistant Staphylococcus aureus; details: TRPY 8 µmol/L, 24 h on 24 h biofilm
Summary of the method: (§5)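 Biofilms formed with test compound present (inhibition) or pre-formed then treated (eradication). Stained with 0.1% crystal violet; biofilm quantified by absorbance at 600 nm against untreated control.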

K. pneumoniae biofilm [11] = test: Eradication of preformed biofilm, crystal violet; type: cell-based, Klebsiella pneumoniae; details: TRPY 8 µmol/L, 24 h on 24 h biofilm
Summary of the method: as §5

[12] = system: HEK293 (human embryonic kidney cells); test: Cytotoxicity, CCK-8; type: cell-based; details: nearly all concentrations (2.5-80 μmol/L), 24 h
[13] = system: HaCaT (human keratinocytes); test: Cytotoxicity, CCK-8; type: cell-based; details: nearly all concentrations (2.5-80 μmol/L), 24 h
MRSA biofilm [14] = test: Biofilm formation inhibition, crystal violet; type: cell-based, methicillin-resistant Staphylococcus aureus; details: TRPY 32 μmol/L, 24 h
Summary of the method: as §5

K. pneumoniae = test: Agar spotting assay; type: cell-based, Klebsiella pneumoniae; details: bacterial spotting assay, Fig. 4B
Dynamic light scattering = type: physicochemical; details: DLS, 500 μg/mL in PBS pH 7.4, 25°C, triplicate
MRSA 33564 [15] = test: MRSA peritoneal infection model; type: in vivo, mouse (female CD-1); details: 10 mg/kg i.p.
Summary of the method: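 Female CD-1 mice (8–10 weeks) were challenged intraperitoneally with MRSA (1×10^8 CFU/mL). At 2 h post-infection they received 10 mg/kg test compound or PBS vehicle intraperitoneally (n=6 per group). Liver and kidneys were collected at 24 h post-infection and fixed in formalin. H&E-stained sections were compared with those from healthy, infected and vehicle-treated mice.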

[16] = system: K. pneumoniae (strain 9409); test: Time-kill kinetics; type: cell-based, Klebsiella pneumoniae; details: TRPY 2 μmol/L; 1×10^7 CFU/mL, RPMI 1640 + 10% FBS, 37°C
Summary of the method: as §1

[17] = system: RAW264.7 (murine macrophages); test: Cytotoxicity, CCK-8; type: cell-based; details: nearly all concentrations (2.5-80 μmol/L), 24 h
K. pneumoniae biofilm [18] = test: Biofilm formation inhibition, crystal violet; type: cell-based, Klebsiella pneumoniae; details: TRPY 32 μmol/L, 24 h
Summary of the method: as §5

[19] = system: MRSA-infected RAW264.7 macrophages; test: Intracellular antibacterial activity; type: cell-based; details: vancomycin 20 μmol/L, 2 h; MOI 10:1
[20] = 2 mg/kg intranasal, 18 h post-treatment, n = 7
[21] = female, CD-1, mouse, plasma, iv, 5 mg/kg
[22] = 150 mmol/L of each salt in RPMI-1640
[23] = 5 mg/kg i.p. once daily for 5 days
[24] = 10 mg/kg i.p. once daily for 5 days
[25] = 5 and 10 mg/kg i.p. for 5 days vs PBS

CNC(C)C1CCC(N)C(OC2C(N)CC(N)C(OC3OCC(C)(O)C(NC)C3O)C2O)O1 (stereo not shown) [Gentamicin, gentamicin sulfate]
time to eradicate all viable cells (MRSA (strain 33564) [1]; gentamicin 20 μmol/L): over 360 min | DiSC3(5) fluorescence (membrane potential) [2]: maintained baseline fluorescence | DiSC3(5) fluorescence (membrane potential) (MRSA (strain 33564) [3]): maintained baseline fluorescence

CC[C@H](C)[C@H](NC(=O)[C@H](CCCCN)NC(=O)[C@H](Cc1c[nH]c2ccccc12)NC(=O)[C@H](Cc1c[nH]c2ccccc12)NC(=O)[C@H](CCCCN)NC(=O)[C@H](CCCCN)NC(=O)[C@H](CCCCN)NC(=O)[C@H](Cc1c[nH]c2ccccc12)NC(=O)[C@H](CCCCN)NC(=O)[C@H](CCCCN)NC(=O)[C@H](Cc1c[nH]c2ccccc12)NC(=O)[C@H](CCCCN)NC(=O)[C@H](CCCCN)NC(=O)[C@@H](NC(=O)[C@@H](NC(=O)[C@H](CCCCN)NC(=O)[C@@H](N)CCCNC(=N)N)[C@@H](C)CC)[C@@H](C)CC)C(=O)N[C@@H](Cc1c[nH]c2ccccc12)C(=O)N[C@@H](Cc1c[nH]c2ccccc12)C(=O)N[C@@H](CCCCN)C(=O)NCCOCCOCC(N)=O [TRPY] (H-RKIIKKWKKWKKKWWKIWWK[AEEA]-NH2; N-terminus and C-terminus assumed)
lung histology (H&E) (K. pneumoniae R62; 2 mg/kg intranasal): reduced inflammatory cell infiltration and preserved alveolar architecture | reduction of pulmonary bacterial burden vs control (K. pneumoniae R62; 2 mg/kg intranasal 2 h post-infection, lungs 18 h post-treatment, n = 7): approximately 1 log | reduction in IL-1β vs control group (K. pneumoniae R62; [20]): 42.8% | reduction in IL-6 vs control group (K. pneumoniae R62; [20]): 39.2% | reduction in MCP-1 vs control group (K. pneumoniae R62; [20]): 58.4% | reduction in TNF-α vs control group (K. pneumoniae R62; [20]): 34.7% | PI uptake (cytoplasmic membrane disruption) [4]: concentration-dependent increase in PI fluorescence | reduction of serum IL-1β relative to LPS-only controls (E. coli LPS): 52.3% | reduction of serum IL-6 relative to LPS-only controls (E. coli LPS): 42.3% | reduction of serum MCP-1 relative to LPS-only controls (E. coli LPS): 46.6% | reduction of serum TNF-α relative to LPS-only controls (E. coli LPS): 39.5% | persister CFU/mL after treatment [5]: virtually undetectable levels | bacterial aggregation (K. pneumoniae 9409): dose-dependent formation of visible precipitates | level at 0.25 h (In vivo pharmacokinetics; [21]): ~15000 ng/mL | level at 2 h (In vivo pharmacokinetics; [21]): < 1000 ng/mL | level at 8 h (In vivo pharmacokinetics; [21]): ~120 ng/mL | elimination profile (In vivo pharmacokinetics; single i.v. 5 mg/kg, 8 h): biphasic elimination profile | concentration giving complete growth inhibition (MRSA): ≥ 1 µmol/L | LPS binding (probe displacement) (LPS): strong, concentration-dependent binding to LPS | bacterial aggregation (MRSA 33564 [6]): dose-dependent formation of visible precipitates | PI uptake (cytoplasmic membrane disruption) (MRSA strain 33564): concentration-dependent increase in PI fluorescence | effect of KCl, NaCl, and CaCl2 on antimicrobial activity [7, 22]: minimal interference with antimicrobial activity | MIC with FeCl3 ([7]; RPMI-1640 + 150 mmol/L FeCl3, 37°C 18-24 h, strain 9409): approximately 2.0 μmol/L | MIC with MgCl2 ([7]; RPMI-1640 + 150 mmol/L MgCl2, 37°C 18-24 h, strain 9409): approximately 2.0 μmol/L | effect of KCl, NaCl, and CaCl2 on antimicrobial activity (MRSA (strain 33564) [8]; [22]): minimal interference with antimicrobial activity | MIC with FeCl3 (MRSA (strain 33564) [8]; RPMI-1640 + 150 mmol/L FeCl3, 37°C 18-24 h, strain 33564): approximately 2.0 μmol/L | MIC with MgCl2 (MRSA (strain 33564) [8]; RPMI-1640 + 150 mmol/L MgCl2, 37°C 18-24 h, strain 33564): approximately 2.0 μmol/L | serum urea [9, 23]: 11.2 ± 1.5 µmol/L | aspartate aminotransferase (AST) [9, 23]: 102.7±6.6 U/L | alanine aminotransferase (ALT) [9, 23]: 22.8±2.6 U/L | serum urea [9, 24]: 12.1 ± 1.2 µmol/L | aspartate aminotransferase (AST) [9, 24]: 105.2±4.7 U/L | alanine aminotransferase (ALT) [9, 24]: 23.4±3.2 U/L | kidney histopathology (H&E) ([9]; 5 and 10 mg/kg i.p. for 5 days): normal glomerular and tubular architecture | liver histopathology (H&E) ([9]; 5 and 10 mg/kg i.p. for 5 days): no signs of necrosis, inflammation, or fatty degeneration | alkaline phosphatases (ALP) levels [9, 25]: comparable across treatment groups | body weight [9, 25]: no significant differences between the TRPY-treated and control groups | concentration inducing degradation or binding to bacterial DNA (bacterial DNA): ≥ 4 µmol/L | persister cells after treatment (MRSA persister cells): complete eradication | reduction of preformed biofilm (MRSA biofilm [10]): over 40% | reduction of preformed biofilm (K. pneumoniae biofilm [11]): over 40% | cell viability [12]: over 80% | cell viability [13]: over 80% | reduction of biofilm formation compared to control (MRSA biofilm [14]): approximately 95% | concentration giving complete growth inhibition (K. pneumoniae): ≥ 1 µmol/L | time to eradicate all viable cells (MRSA (strain 33564) [1]; TRPY 2 μmol/L): ≤ 60 min | nanoparticle average size (Dynamic light scattering): approximately 160 nm | liver and kidney histopathology in infected mice (MRSA 33564 [15]): maintained normal tissue architecture in the liver and kidneys | time to eliminate all viable cells [16]: ≤ 60 min | cell viability [17]: over 80% | reduction of biofilm formation compared to control (K. pneumoniae biofilm [18]): approximately 95%

CN[C@H](CC(C)C)C(=O)N[C@H]1C(=O)N[C@@H](CC(N)=O)C(=O)N[C@H]2C(=O)N[C@H]3C(=O)N[C@H](C(=O)N[C@H](C(=O)O)c4cc(O)cc(O)c4-c4cc3ccc4O)[C@H](O)c3ccc(c(Cl)c3)Oc3cc2cc(c3O[C@@H]2O[C@H](CO)[C@@H](O)[C@H](O)[C@H]2O[C@H]2C[C@](C)(N)[C@H](O)[C@H](C)O2)Oc2ccc(cc2Cl)[C@H]1O [Vancomycin, vancomycin sulfate]
intracellular bacterial burden [19]: approximately 1.5×10^5 CFU/mL
